Laboratory results from ChEMBL document CHEMBL3351885, “Putative kappa opioid heteromers as targets for developing analgesics free of adverse effects” (J Med Chem, 2014).
Activity calls are given as the source filed them.

How the values were obtained:
[1] = biological target: Mu-type opioid receptor (Homo sapiens) (UniProt P35372); experiment: Agonist activity at human mu opioid receptor expressed in HEK293 cells assessed as induction of intracellular calcium release by FLIPR assay; assay type: functional, cell-based
Chain of Mu-type opioid receptor (Homo sapiens) (P35372 whole entry): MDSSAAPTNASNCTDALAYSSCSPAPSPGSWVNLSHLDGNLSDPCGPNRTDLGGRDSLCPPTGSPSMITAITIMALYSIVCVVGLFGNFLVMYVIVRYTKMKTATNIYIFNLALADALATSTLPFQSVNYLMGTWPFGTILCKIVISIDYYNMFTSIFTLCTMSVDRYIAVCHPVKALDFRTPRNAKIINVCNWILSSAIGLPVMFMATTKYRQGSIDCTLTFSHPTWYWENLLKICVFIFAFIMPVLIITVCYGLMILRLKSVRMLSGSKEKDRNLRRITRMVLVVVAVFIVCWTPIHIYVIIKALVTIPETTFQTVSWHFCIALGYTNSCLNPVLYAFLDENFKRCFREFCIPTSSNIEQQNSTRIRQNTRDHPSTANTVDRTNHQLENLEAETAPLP
Outline: (§1)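 HEK293 cells stably carrying chimeric Δ6-Gαqi-myr, transiently transfected with one or two opioid receptor cDNAs (200 ng/20000 cells, Lipofectamine 2000). Cells were reseeded at 24 h and assayed 48 h post-transfection with a FLIPR Ca2+ kit. Fluorescence was read for 90 s after ligand addition to build concentration-response curves; mean ± SEM, n = 3−5.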

[2] = biological target: Kappa-type opioid receptor (Homo sapiens) (UniProt P41145); experiment: Agonist activity at human kappa opioid receptor expressed in HEK293 cells assessed as induction of intracellular calcium release by FLIPR assay; assay type: functional, cell-based; outline: as §1
Chain of Kappa-type opioid receptor (Homo sapiens) (P41145 whole entry): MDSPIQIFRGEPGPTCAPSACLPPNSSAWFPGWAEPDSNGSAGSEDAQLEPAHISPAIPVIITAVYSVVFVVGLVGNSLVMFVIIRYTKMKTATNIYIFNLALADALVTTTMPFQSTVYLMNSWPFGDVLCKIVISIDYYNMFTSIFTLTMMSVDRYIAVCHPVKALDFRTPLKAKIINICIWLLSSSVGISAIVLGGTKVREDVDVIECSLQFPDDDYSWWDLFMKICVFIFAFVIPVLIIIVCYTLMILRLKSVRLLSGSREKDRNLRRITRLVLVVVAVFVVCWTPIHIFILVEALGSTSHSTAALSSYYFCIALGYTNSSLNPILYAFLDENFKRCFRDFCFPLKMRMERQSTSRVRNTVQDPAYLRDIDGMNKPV

[3] = biological target: Delta-type opioid receptor (Homo sapiens) (UniProt P41143); experiment: Agonist activity at human delta opioid receptor expressed in HEK293 cells assessed as induction of intracellular calcium release by FLIPR assay; assay type: functional, cell-based; outline: as §1
Chain of Delta-type opioid receptor (Homo sapiens) (P41143 whole entry): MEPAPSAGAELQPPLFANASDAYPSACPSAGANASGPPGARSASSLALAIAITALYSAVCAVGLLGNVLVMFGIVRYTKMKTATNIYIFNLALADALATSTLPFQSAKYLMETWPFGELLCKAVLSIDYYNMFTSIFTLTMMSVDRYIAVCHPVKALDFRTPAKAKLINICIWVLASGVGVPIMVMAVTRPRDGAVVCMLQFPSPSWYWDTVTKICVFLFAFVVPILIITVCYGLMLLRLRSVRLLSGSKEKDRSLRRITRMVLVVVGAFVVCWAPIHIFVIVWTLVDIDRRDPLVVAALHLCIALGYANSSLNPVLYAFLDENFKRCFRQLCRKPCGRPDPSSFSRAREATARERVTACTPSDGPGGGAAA

[4] = biological target: T1, Opioid receptors; mu & kappa (Homo sapiens) (UniProt P41145+P35372); experiment: Agonist activity at human mu-kappa opioid receptor expressed in HEK293 cells assessed as induction of intracellular calcium release by FLIPR assay; assay type: functional, cell-based; outline: as §1
T1 sequence (P35372 whole entry, looked up): as the sequence (P35372 whole entry) above
T1 sequence (P41145 whole entry, looked up): as the sequence (P41145 whole entry) above

[5] = biological target: Opioid receptors; mu & delta (Homo sapiens) (UniProt P41143+P35372); experiment: Agonist activity at human mu-delta opioid receptor expressed in HEK293 cells assessed as induction of intracellular calcium release by FLIPR assay; assay type: functional, cell-based; outline: as §1
Chain of Opioid receptors; mu & delta (Homo sapiens) (P35372 whole entry, looked up): as the sequence (P35372 whole entry) above
Chain of Opioid receptors; mu & delta (Homo sapiens) (P41143 whole entry, looked up): as the sequence (P41143 whole entry) above

[6] = biological target: T2, Opioid receptors; delta & kappa (Homo sapiens) (UniProt P41145+P41143); experiment: Agonist activity at human delta-kappa opioid receptor expressed in HEK293 cells assessed as induction of intracellular calcium release by FLIPR assay; assay type: functional, cell-based; outline: as §1
T2 sequence (P41143 whole entry, looked up): as the sequence (P41143 whole entry) above
T2 sequence (P41145 whole entry, looked up): as the sequence (P41145 whole entry) above

Mus musculus [7] = experiment: Antinociceptive effect in intrathecally dosed ICR-CD1 mouse by tail flick test; assay type: functional
Outline: (§2)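 Male ICR-CD1 mice, 17−25 g. Tail-flick latency was taken before dosing and at the compound's peak time, with a 10 s cutoff. Response was expressed as %MPE = (test − control)/(10 − control) × 100. Three groups of 8−10 mice per dose-response curve, each mouse used once. ED50 with 95% CI came from nonlinear regression.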

Mus musculus [8] = experiment: Antinociceptive effect in intracerebroventricularly dosed ICR-CD1 mouse by tail flick test; assay type: functional; outline: as §2
Mus musculus [9] = experiment: Antinociceptive effect in intrathecally dosed ICR-CD1 mouse assessed as peak time for antinociceptive effect by tail flick test; assay type: functional
Outline: (§3)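 Peak time in the mouse tail-flick test was set by measuring antinociception at 5, 10, 20, 30 and 60 min after dosing; latency cutoff 10 s; response expressed as %MPE.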

Mus musculus [10] = experiment: Antinociceptive effect in intracerebroventricularly dosed ICR-CD1 mouse assessed as peak time for antinociceptive effect by tail flick test; assay type: functional; outline: as §3
Mus musculus [11] = experiment: Antinociceptive effect in intrathecally dosed ICR-CD1 mouse assessed as drug tolerance development measured after 25 hrs by tail flick test; assay type: functional, organism-based
Outline: (§4)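 Acute tolerance: the highest (ED80−90) dose of the day-1 dose-response curve was given again 24 h later to the same mice in the tail-flick test. No significant difference between days was scored as no tolerance.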

Mus musculus [12] = experiment: Antinociceptive effect in intracerebroventricularly dosed ICR-CD1 mouse assessed as drug tolerance development measured after 25 hrs by tail flick test; assay type: functional, organism-based; outline: as §4
Mus musculus [13] = experiment: Potency ratio, ratio,of ED50 for antinociceptive effect in intracerebroventricularly dosed ICR-CD1 mouse to ED50 for intrathecally dosed ICR-CD1 mouse by tail flick test; assay type: functional
Mus musculus [14] = experiment: Induction of aversion in ICR-CD1 mouse at 0.1 to 1 mg/kg, sc by conditioned place preference assay; assay type: organism-based; design: dose 0.1-1 mg/kg, route subcutaneous; details: in vivo
Outline: (§5)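 Two-chamber place conditioning with rod versus mesh floors. Bias was taken in a 20 min free-exploration pretest, and groups were counterbalanced. Drug or vehicle (saline with 1% DMSO) was paired with one chamber and saline with the other, injected sc 20 min before 30 min confinement. Four drug and four saline sessions alternated daily. Tests of 20 min came after the 4th and 8th sessions. Score = change in CS+ time from pretest; Bonferroni t test against vehicle.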

Mus musculus [15] = experiment: Antinociceptive effect in sc dosed ICR-CD1 mouse by tail flick test; assay type: functional; outline: as §2
Mus musculus [16] = experiment: Antinociceptive effect in sc dosed ICR-CD1 mouse by tail flick test relative to morphine; assay type: functional
Mus musculus [17] = experiment: Antinociceptive effect in orally dosed ICR-CD1 mouse by tail flick test; assay type: functional; details: po; outline: as §2
Mus musculus [18] = experiment: Ratio of antinociceptive effect in intrathecally dosed ICR-CD1 mouse in presence of 500 nmol naloxone to antinociceptive effect in intrathecally dosed ICR-CD1 mouse in absence of 500 nmol naloxone; assay type: functional
Mus musculus [19] = experiment: Antinociceptive effect in intrathecally dosed ICR-CD1 mouse co-treated with kappa opioid receptor antagonist norB-NI by tail flick test; assay type: functional, organism-based
Mus musculus [20] = experiment: Antinociceptive effect in intrathecally dosed ICR-CD1 mouse co-treated with delta opioid receptor antagonist NTB by tail flick test; assay type: functional, organism-based
Mus musculus [21] = experiment: Antinociceptive effect in intrathecally dosed ICR-CD1 mouse co-treated with mu opioid receptor antagonist beta-FNA by tail flick test; assay type: functional, organism-based
Mus musculus [22] = experiment: Antinociceptive effect in ICR-CD1 mouse dosed intrathecally twice on day 1 and day 2 followed by injection with same dose on day 3 by tail flick test; assay type: functional
Mus musculus [23] = experiment: Physical dependence in ICR-CD1 mouse assessed as induction of jumps over 10 mins period at 2.5 to 10 mg/kg, sc dosed three times daily for 4 days and 10 mg/kg, sc on day 5 followed 3 hrs later by single 10 mg/kg, sc naloxone; assay type: organism-based; details: in vivo
Outline: (§6)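 Mice received sc drug three times daily for 4 days (2.5−10 mg/kg), then 10 mg/kg on day 5, with sc naloxone 3 h later. Jumps were counted over 10 min. A morphine group served as control.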

Mus musculus [24] = experiment: Physical dependence in ICR-CD1 mouse assessed as induction of jumps over 10 mins period at 2.5 to 10 mg/kg, sc dosed three times daily for 4 days and 10 mg/kg, sc on day 5 followed 3 hrs later by single 50 mg/kg, sc naloxone; assay type: organism-based; details: in vivo; outline: as §6
Mus musculus [25] = experiment: Rewarding effect in ICR-CD1 mouse at 0.3 to 10 mg/kg, sc by conditioned place preference assay; assay type: functional, organism-based; outline: as §5
Mus musculus [26] = experiment: Induction of aversion in ICR-CD1 mouse at 0.3 to 10 mg/kg, sc by conditioned place preference assay; assay type: organism-based; design: dose 0.3-10 mg/kg, route subcutaneous; details: in vivo; outline: as §5
Mus musculus [27] = experiment: Rewarding effect in ICR-CD1 mouse at 0.3 to 10 mg/kg, sc in presence of naloxone by conditioned place preference assay; assay type: functional, organism-based
[28] = biological target: Mu-type opioid receptor (Homo sapiens) (UniProt P35372); experiment: Agonist activity at human mu opioid receptor expressed in HEK293 cells assessed as induction of beta-arrestin 2 recruitment incubated for 60 mins by fluorescent microscopy; assay type: cell-based
Outline: (§7)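 HEK293 cells were transiently transfected with single or paired opioid receptors, replated on chamber slides after 24 h and left overnight. Ligands in serum-free medium were applied for 60 min at 37 °C. Cells were fixed in 4% paraformaldehyde, then stained with goat anti-β-arrestin2 (1 μg/mL, 4 °C overnight), fluorescent anti-goat secondary (30 min, RT) and DAPI. A brighter membrane on fluorescence microscopy scored as recruitment.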

[29] = biological target: Kappa-type opioid receptor (Homo sapiens) (UniProt P41145); experiment: Agonist activity at human kappa opioid receptor expressed in HEK293 cells assessed as induction of beta-arrestin 2 recruitment incubated for 60 mins by fluorescent microscopy; assay type: cell-based; outline: as §7
[30] = biological target: Delta-type opioid receptor (Homo sapiens) (UniProt P41143); experiment: Agonist activity at human delta opioid receptor expressed in HEK293 cells assessed as induction of beta-arrestin 2 recruitment incubated for 60 mins by fluorescent microscopy; assay type: cell-based; outline: as §7
[31] = biological target: T2, Opioid receptors; delta & kappa (Homo sapiens); experiment: Agonist activity at human kappa-delta opioid receptor expressed in HEK293 cells assessed as induction of beta-arrestin 2 recruitment incubated for 60 mins by fluorescent microscopy; assay type: cell-based; outline: as §7
[32] = biological target: T1, Opioid receptors; mu & kappa (Homo sapiens); experiment: Agonist activity at human mu-kappa opioid receptor expressed in HEK293 cells assessed as induction of beta-arrestin 2 recruitment incubated for 60 mins by fluorescent microscopy; assay type: cell-based; outline: as §7

Row | SMILES | Activity [1] | Activity [2] | Activity [3] | Activity [4] | Activity [5] | Activity [6] | ED50 (Mus musculus [7]) [pmol] | ED50 (Mus musculus [8]) [pmol] | Time (Mus musculus [9]) [min] | Time (Mus musculus [10]) [min] | Activity (Mus musculus [11]) | Activity (Mus musculus [12]) | Ratio ED50 (Mus musculus [13]) | MPE (Mus musculus [7]) [%] | MPE (Mus musculus [8]) [%] | other results
1 | O=C(N[C@@H]1CC[C@@]2(O)[C@H]3Cc4ccc(O)c5c4[C@@]2(CCN3CC2CC2)[C@H]1O5)c1cc2ccccc2o1 | Active | Active | Active | Active | Active | Active | 191.9 | 580.8 | 10 | 10 | Active | Active | 3 | – | – | –
2 | Cn1c(C(=O)N[C@@H]2CC[C@@]3(O)[C@H]4Cc5ccc(O)c6c5[C@@]3(CCN4CC3CC3)[C@H]2O6)cc2ccccc21 | Active | Active | Active | Active | Active | Active | 23.06 | 550.4 | 10 | 10 | Active | Active | 24 | – | – | –
3 | COC(=O)[C@@H]1C[C@H](OC(C)=O)C(=O)[C@H]2[C@@]1(C)CC[C@H]1C(=O)O[C@H](c3ccoc3)C[C@]21C [SALVINORIN A] | – | – | – | – | – | – | – | – | – | – | – | – | – | – | – | Activity (Mus musculus [14]): Toxic
4 | O=C(N[C@@H]1CC[C@@]2(O)[C@H]3Cc4ccc(O)c5c4[C@@]2(CCN3CC2CC2)[C@H]1O5)c1ccc2[nH]ccc2c1 | – | – | – | Active | – | Active | – | – | 20 | – | – | – | – | <60 | <60 | –
5 | O=C(N[C@@H]1CC[C@@]2(O)[C@H]3Cc4ccc(O)c5c4[C@@]2(CCN3CC2CC2)[C@H]1O5)c1c[nH]c2ccccc12 | – | – | – | Active | – | Active | 29.39 | – | 20 | – | Active | – | – | – | <60 | –
6 | O=C(N[C@@H]1CC[C@@]2(O)[C@H]3Cc4ccc(O)c5c4[C@@]2(CCN3CC2CC2)[C@H]1O5)c1cc2cc(F)ccc2[nH]1 | – | – | – | – | Active | inactive | 295 | – | 10 | – | inactive | – | – | – | <60 | –
7 | O=C(N[C@@H]1CC[C@@]2(O)[C@H]3Cc4ccc(O)c5c4[C@@]2(CCN3CC2CC2)[C@H]1O5)c1cc2cc(Cl)ccc2[nH]1 | – | – | – | Active | – | Active | – | – | 20 | – | – | – | – | <60 | <60 | –
8 | O=C(N[C@@H]1CC[C@@]2(O)[C@H]3Cc4ccc(O)c5c4[C@@]2(CCN3CC2CC2)[C@H]1O5)c1cc2ccccc2[nH]1 | Active | Active | Active | Active | Active | Active | 21.27 | 1252.2 | 10 | 10 | Active | Active | 59 | – | – | ED50 (Mus musculus [15]): 0.97 mg/kg; Ratio ED50 (Mus musculus [16]): 9; ED50 (Mus musculus [17]): 9.08 mg/kg; Ratio (Mus musculus [18]): 15; Activity (Mus musculus [19]): Active; Activity (Mus musculus [20]): Active; Activity (Mus musculus [21]): Active; ED50 (Mus musculus [22]): 29.47 pmol; Activity (Mus musculus [23]): Non-toxic; Activity (Mus musculus [24]): Non-toxic; Activity (Mus musculus [25]): Dose-dependent effect; Activity (Mus musculus [26]): Non-toxic; Activity (Mus musculus [27]): inactive; Activity [28]: Active; Activity [29]: Active; Activity [30]: Active; Activity [31]: inactive; Activity [32]: inactive
9 | O=C(N[C@@H]1CC[C@@]2(O)[C@H]3Cc4ccc(O)c5c4[C@@]2(CCN3CC2CC2)[C@H]1O5)c1cc2ccccc2s1 | Active | Active | Active | Active | Active | Active | – | – | 20 | – | – | – | – | <60 | <60 | –
10 | CN1CC[C@]23c4c5ccc(O)c4O[C@H]2[C@@H](O)C=C[C@H]3[C@H]1C5 [MORPHINE] | – | – | – | – | – | – | – | – | – | – | – | – | – | – | – | ED50 (Mus musculus [15]): 7.8 mg/kg; ED50 (Mus musculus [17]): 2.51 mg/kg
